Holding throughout (type): functional
Assay [1] is filed under the species Homo sapiens. The assay is described as follows: Immunosuppressive activity against human peripheral mononuclear cells assessed as inhibition of LPS-stimulated IL4 production at 10 ug/mL. Summed up:
(§1)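 Whole blood from healthy human volunteers was used as the cell source for the immunosuppression screen. Other details follow a previously published method.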

Assay [2] is filed under the species Homo sapiens. The experiment in a line: Immunosuppressive activity against human peripheral mononuclear cells assessed as inhibition of LPS-stimulated IFN-gamma production at 10 ug/mL. Summed up: as §1
Assay [3] is filed under the species Homo sapiens. The experiment in a line: Immunosuppressive activity against human peripheral mononuclear cells assessed as inhibition of LPS-stimulated IL2 production at 10 ug/mL. Summed up:
as §1

A short description of assay [4]: Immunosuppressive activity against human peripheral mononuclear cells assessed as inhibition of LPS-stimulated IFN-gamma production at 3 ug/mL. Summed up:
as §1

Assay [5] is described as follows: Immunosuppressive activity against human peripheral mononuclear cells assessed as inhibition of LPS-stimulated IL4 production at 3 ug/mL. Summed up: as §1
Assay [6] is described as follows: Immunosuppressive activity against human peripheral mononuclear cells assessed as inhibition of LPS-stimulated IL2 production at 3 ug/mL. Summed up: as §1
A short description of assay [7]: Immunosuppressive activity against human peripheral mononuclear cells assessed as inhibition of LPS-stimulated IFN-gamma production at 0.3 ug/mL. Summed up: as §1
A short description of assay [8]: Immunosuppressive activity against human peripheral mononuclear cells assessed as inhibition of LPS-stimulated IL2 production at 0.3 ug/mL. Summed up: as §1
The nature of assay [9]: Immunosuppressive activity against human peripheral mononuclear cells assessed as inhibition of LPS-stimulated IL4 production at 0.3 ug/mL. Summed up:
as §1

The structures appear in SMILES notation. The source made the active and inactive calls. The rule behind the calls is not given here.

For `C/C(=C\Cc1cc(C(=O)O)ccc1O)CCC(O)[C@]1(C)CC[C@H](C(C)(C)O)O1` (stereo not given in full), the outcome in the assay filed under Homo sapiens [1], in the assay listed under Homo sapiens [2] and in the assay filed under Homo sapiens [3] was inactive.
`CC(C)=CCCC(C)(O)C(O)CC/C(C)=C/Cc1cc(C(=O)O)ccc1O` (stereo not given): the outcome in the assay listed under Homo sapiens [1], in the assay listed under Homo sapiens [2] and in the assay filed under Homo sapiens [3] was inactive.
On to `C/C(=C\Cc1cc(C(=O)O)ccc1O)CC/C=C(\C)CCC(O)C(C)(C)O` (racemic), for which the outcome in the assay listed under Homo sapiens [1], in the assay listed under Homo sapiens [2] and in the assay filed under Homo sapiens [3] was inactive.
As for `CC(C)=CCC/C(C)=C/CC[C@@]1(C)Oc2ccc(C(=O)O)cc2C[C@H]1O` (racemic) [KUHISTANOL D], the inhibition (as a rule, the drop in the measured response relative to a control, in per cent) at 3 µg/mL is 61.8% in assay [4], 70.3% in assay [5] and 77.3% in assay [6].
Turning to `C[C@]12C=CC(=O)C=C1CC[C@@H]1[C@@H]2[C@@H](O)C[C@@]2(C)[C@H]1CC[C@]2(O)C(=O)CO` [PREDNISOLONE], the inhibition at 0.3 µg/mL in [7] was 60.2%; in [8] it was 65.6%; in assay [9] it was 55.3%.

For the origin of these results see ChEMBL document CHEMBL1155695, “Prenylated benzoic acid derivatives from Ferula kuhistanica” (2000).
